# Source: ChEMBL document CHEMBL1138981, “Synthesis and SAR of 1,2-trans-(1-hydroxy-3-phenylprop-1-yl)cyclopentane carboxamide derivatives, a new class of sodium channel blockers” (Bioorg Med Chem Lett, 2006)
# How the values were obtained:
# [1] = biological target: Sodium channel protein type 9 subunit alpha (Homo sapiens, UniProt Q15858); test: Inhibition of peripheral nerve sodium channel NaV1.7
# hERG (KCNH2) [2] = biological target: T1, hERG (KCNH2) (Homo sapiens, UniProt Q12809); test: (§1) Displacement of [35S]-labeled MK499 from hERG at 10 uM; conditions: probe [35S]-MK499
# T1 sequence (Q12809 whole entry): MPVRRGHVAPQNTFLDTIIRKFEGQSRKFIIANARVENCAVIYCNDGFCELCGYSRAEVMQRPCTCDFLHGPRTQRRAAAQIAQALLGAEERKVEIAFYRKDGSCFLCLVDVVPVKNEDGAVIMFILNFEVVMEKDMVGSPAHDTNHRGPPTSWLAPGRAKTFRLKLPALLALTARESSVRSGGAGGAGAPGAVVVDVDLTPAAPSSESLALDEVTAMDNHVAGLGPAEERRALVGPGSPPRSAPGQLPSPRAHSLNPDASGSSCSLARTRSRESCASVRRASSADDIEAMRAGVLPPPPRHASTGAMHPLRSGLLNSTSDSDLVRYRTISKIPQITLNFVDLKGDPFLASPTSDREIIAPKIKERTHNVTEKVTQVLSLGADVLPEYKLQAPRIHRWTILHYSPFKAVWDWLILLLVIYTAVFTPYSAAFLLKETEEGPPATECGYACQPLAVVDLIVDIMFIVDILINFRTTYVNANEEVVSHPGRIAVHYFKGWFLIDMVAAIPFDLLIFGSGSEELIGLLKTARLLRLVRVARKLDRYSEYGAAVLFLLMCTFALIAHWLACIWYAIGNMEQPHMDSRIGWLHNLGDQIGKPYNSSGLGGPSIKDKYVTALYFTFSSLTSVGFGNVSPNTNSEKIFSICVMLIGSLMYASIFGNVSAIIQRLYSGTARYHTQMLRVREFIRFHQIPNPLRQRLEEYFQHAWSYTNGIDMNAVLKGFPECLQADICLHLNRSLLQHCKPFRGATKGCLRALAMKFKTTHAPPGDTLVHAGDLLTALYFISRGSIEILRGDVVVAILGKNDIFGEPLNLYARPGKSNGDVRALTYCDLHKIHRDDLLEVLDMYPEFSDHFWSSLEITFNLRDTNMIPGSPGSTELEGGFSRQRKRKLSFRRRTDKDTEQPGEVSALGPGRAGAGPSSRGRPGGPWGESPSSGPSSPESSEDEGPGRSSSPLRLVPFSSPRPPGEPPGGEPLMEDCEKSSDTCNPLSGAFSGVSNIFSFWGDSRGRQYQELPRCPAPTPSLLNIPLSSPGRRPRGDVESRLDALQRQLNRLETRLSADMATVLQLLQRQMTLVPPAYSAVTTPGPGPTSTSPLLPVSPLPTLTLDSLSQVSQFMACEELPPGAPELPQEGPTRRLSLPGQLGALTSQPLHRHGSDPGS
# [3] = (§2) Stability in human liver microsome after 1 hr; format: ADME, microsomes; conditions: liver microsomes, read-out: Stability
# [4] = (§3) Oral bioavailability in rat; format: ADME, organism-based; conditions: in vivo
# [5] = Plasma clearance in rat at 1 mg/kg, iv; format: ADME, organism-based; design: dose 1 mg/kg, route intravenous
# [6] = (§4) Half life in rat at 1 mg/kg, iv; format: ADME, organism-based; design: dose 1 mg/kg, route intravenous; conditions: in vivo
# [7] = Cmax in rat at 2 mg/kg, po; format: ADME, organism-based; design: dose 2 mg/kg, route oral; conditions: in vivo
# Rattus norvegicus [8] = test: AUC in rat at 2 mg/kg, po; format: ADME, organism-based, Plasma; design: dose 2 mg/kg, route oral; conditions: in vivo
# Rattus norvegicus [9] = test: Anti-allodynic efficacy in rat chronic pain model at 3 mg/kg, po; format: ADME, organism-based; design: dose 3 mg/kg, route oral; conditions: in vivo
# Procedure, shortened: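 Chronic inflammatory pain induced in rats by intradermal injection of complete Freund's adjuvant (CFA). The read-out was reversal of CFA-induced allodynia after oral dosing.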
# hERG (KCNH2) [10] = biological target: T1, hERG (KCNH2); test: Displacement of [35S]-labeled MK499 from hERG at 1 uM; conditions: probe [35S]-MK499
# [11] = biological target: Voltage-gated inwardly rectifying potassium channel KCNH2 (Homo sapiens, UniProt Q12809); test: as §1; conditions: 10 µM
# Voltage-gated inwardly rectifying potassium channel KCNH2, sequence (Q12809 whole entry): as above
# Liver microsomes = test: as §2; format: ADME; conditions: microsomes, 1 h
# Rattus norvegicus [12] = test: as §3; format: ADME, organism-based; conditions: in vivo
# Rattus norvegicus [13] = test: as §4; format: ADME, organism-based; design: dose 1 mg/kg, route intravenous; conditions: in vivo
# [14] = (§5) Cmax in rat at 3 mg/kg, po; format: ADME, organism-based; design: dose 3 mg/kg, route oral; conditions: in vivo
# Rattus norvegicus [15] = test: AUC in rat at 3 mg/kg, po; format: ADME, organism-based, Plasma; design: dose 3 mg/kg, route oral; conditions: in vivo
# Rattus norvegicus [16] = test: as §5; format: ADME, organism-based; design: dose 3 mg/kg, route oral; conditions: in vivo
# Sodium channel protein type 9 subunit alpha, sequence (Q15858 whole entry): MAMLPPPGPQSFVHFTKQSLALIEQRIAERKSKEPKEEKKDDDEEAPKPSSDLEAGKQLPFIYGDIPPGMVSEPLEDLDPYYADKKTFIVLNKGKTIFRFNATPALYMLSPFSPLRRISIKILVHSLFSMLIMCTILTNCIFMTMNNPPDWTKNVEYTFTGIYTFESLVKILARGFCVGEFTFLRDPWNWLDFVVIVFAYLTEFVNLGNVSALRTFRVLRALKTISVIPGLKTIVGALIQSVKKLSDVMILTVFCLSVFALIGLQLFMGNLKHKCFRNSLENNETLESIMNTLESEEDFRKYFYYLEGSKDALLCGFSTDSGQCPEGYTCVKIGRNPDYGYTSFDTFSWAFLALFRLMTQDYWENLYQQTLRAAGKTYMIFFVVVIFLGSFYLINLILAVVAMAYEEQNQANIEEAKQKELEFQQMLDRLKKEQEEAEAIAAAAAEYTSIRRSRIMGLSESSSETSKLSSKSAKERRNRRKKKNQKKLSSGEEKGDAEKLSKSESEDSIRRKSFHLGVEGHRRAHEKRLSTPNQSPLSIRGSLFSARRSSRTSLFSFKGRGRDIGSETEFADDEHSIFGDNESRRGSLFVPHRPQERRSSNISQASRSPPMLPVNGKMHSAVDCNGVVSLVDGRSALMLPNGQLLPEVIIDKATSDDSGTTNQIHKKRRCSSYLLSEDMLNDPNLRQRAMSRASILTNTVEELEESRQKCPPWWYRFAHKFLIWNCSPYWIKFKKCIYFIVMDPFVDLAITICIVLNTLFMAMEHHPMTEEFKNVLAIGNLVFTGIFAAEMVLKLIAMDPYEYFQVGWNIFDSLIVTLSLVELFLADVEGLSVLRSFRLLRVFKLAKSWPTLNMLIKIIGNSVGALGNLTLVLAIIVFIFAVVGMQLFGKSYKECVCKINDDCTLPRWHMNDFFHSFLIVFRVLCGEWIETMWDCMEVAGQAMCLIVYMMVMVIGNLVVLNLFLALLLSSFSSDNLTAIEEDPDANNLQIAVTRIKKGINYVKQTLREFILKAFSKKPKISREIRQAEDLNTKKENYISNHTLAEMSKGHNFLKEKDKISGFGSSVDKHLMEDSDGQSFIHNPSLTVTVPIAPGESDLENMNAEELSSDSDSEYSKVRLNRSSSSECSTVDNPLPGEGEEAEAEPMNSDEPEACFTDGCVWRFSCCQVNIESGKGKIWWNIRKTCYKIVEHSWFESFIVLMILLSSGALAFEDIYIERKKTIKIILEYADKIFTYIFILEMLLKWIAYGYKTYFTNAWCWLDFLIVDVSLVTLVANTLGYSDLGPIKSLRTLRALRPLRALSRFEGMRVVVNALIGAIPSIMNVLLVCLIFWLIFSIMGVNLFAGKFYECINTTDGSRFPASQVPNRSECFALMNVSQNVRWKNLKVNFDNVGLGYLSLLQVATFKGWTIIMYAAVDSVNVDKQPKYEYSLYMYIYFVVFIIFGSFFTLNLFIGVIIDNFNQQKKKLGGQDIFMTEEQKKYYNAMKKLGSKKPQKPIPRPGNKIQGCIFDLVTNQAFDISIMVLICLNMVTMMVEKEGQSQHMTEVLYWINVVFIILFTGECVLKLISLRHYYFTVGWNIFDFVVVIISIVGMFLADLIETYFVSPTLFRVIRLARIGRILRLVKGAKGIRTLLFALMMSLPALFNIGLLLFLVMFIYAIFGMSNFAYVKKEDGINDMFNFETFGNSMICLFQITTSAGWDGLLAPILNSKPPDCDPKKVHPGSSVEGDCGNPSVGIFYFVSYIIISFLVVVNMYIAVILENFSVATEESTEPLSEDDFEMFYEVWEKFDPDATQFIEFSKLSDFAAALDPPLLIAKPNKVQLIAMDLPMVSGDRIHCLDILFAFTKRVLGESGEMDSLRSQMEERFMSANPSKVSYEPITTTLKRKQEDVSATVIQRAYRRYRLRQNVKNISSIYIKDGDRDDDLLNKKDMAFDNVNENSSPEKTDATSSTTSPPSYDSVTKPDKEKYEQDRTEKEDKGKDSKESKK
IC50 [1] [nM],Structure (SMILES),inhibition at 10 µM (hERG (KCNH2) [2]) [%],other results
> 3000,O=S(=O)(NC[C@@H]1CCC[C@H]1C(O)CCc1ccccc1)c1cc(Cl)cc(Cl)c1 (relative stereo),90,
440,O=C(NCc1ccccc1C(F)(F)F)[C@@H]1CCC[C@H]1C(O)CCc1cccc(OC(F)(F)F)c1 (relative stereo),78,
230,O=C(NCc1ccccc1)[C@@H]1CCC[C@H]1C(O)CCc1cccc(OC(F)(F)F)c1 (relative stereo),89,
870,O=C(NCc1cc(Cl)cc(Cl)c1)[C@@H]1CCC[C@H]1C(O)CCc1ccc(OC(F)(F)F)cc1 (relative stereo),93,
1490,CN(Cc1ccccc1)C(=O)[C@@H]1CCC[C@H]1C(=O)NCc1ccc(OC(F)(F)F)cc1 (relative stereo),,
> 3000,O=C(NCc1ccccc1)[C@@H]1CCC[C@H]1C(O)CCc1ccccc1 (relative stereo),,
320,O=C(NCc1ccccc1)[C@@H]1CCC[C@H]1C(O)CCc1ccccc1OC(F)(F)F (relative stereo),92,
290,CN(Cc1ccc(-c2ccccc2S(N)(=O)=O)cc1)C(=O)[C@@H]1CCC[C@H]1C(=O)NCc1ccc(OC(F)(F)F)cc1 (relative stereo),54,remaining at 1 h [3]: 4%; bioavailability [4]: 44%; clearance [5]: 14 mL/min/kg; half-life [6]: 1 h; Cmax [7]: 1000 nM; AUC (Rattus norvegicus [8]): 1.8 µM·h; Efficacy (Rattus norvegicus [9]): 43%
> 3000,OC(CCc1ccccc1)[C@@H]1CCC[C@H]1OCCc1cc(Cl)cc(Cl)c1 (relative stereo),40,
> 3000,CS(=O)(=O)c1ccc(CCC(O)[C@@H]2CCC[C@H]2C(=O)NCc2ccc(OC(F)(F)F)cc2)cc1 (relative stereo),,
1110,OC(CCc1ccccc1)[C@@H]1CCC[C@H]1COCc1cc(Cl)cc(Cl)c1 (relative stereo),59,
640,O=C(NCc1ccccc1)[C@@H]1CCC[C@H]1C(O)CCc1ccc(OC(F)(F)F)cc1 (stereo in doubt; 13),,Inhibition [11]: 52%; Stability (Liver microsomes): 13%; F (Rattus norvegicus [12]): 40%; T1/2 (Rattus norvegicus [13]): 1.6 h; Cmax [14]: 1900 nM; AUC (Rattus norvegicus [15]): 5.3 µM·h; Efficacy (Rattus norvegicus [9]): 25%
520,O=C(NCc1ccccc1)[C@@H]1CCC[C@H]1C(O)CCc1ccc(OC(F)(F)F)cc1 (stereo in doubt; 13A),,Inhibition [11]: 68%

# The remaining lines, values behind:
Structure (SMILES),IC50 [1] [nM],inhibition at 10 µM (hERG (KCNH2) [2]) [%],other results
O=S(=O)(NC[C@@H]1CCC[C@H]1C(O)CCc1ccccc1)c1ccc(OC(F)(F)F)cc1 (relative stereo),630,90,
OC(CCc1ccccc1)[C@@H]1CCC[C@H]1OCCc1ccc(OC(F)(F)F)cc1 (relative stereo),> 3000,70,
O=C(NC[C@@H]1CCC[C@H]1C(O)CCc1ccccc1)c1cc(Cl)cc(Cl)c1 (relative stereo),> 3000,79,
COc1ccc(CCC(O)[C@@H]2CCC[C@H]2C(=O)NCc2cc(Cl)cc(Cl)c2)cc1 (relative stereo),1210,70,
O=C(NC[C@@H]1CCC[C@H]1C(O)CCc1ccccc1)c1ccc(OC(F)(F)F)cc1 (relative stereo),330,84,inhibition at 1 µM (hERG (KCNH2) [10]): 45%
O=C(NCc1cc(Cl)cc(Cl)c1)[C@@H]1CCC[C@H]1C(O)CCc1ccccc1OC(F)(F)F (relative stereo),1150,73,
O=C(NCc1cc(Cl)cc(Cl)c1)[C@@H]1CCC[C@H]1C(O)CCc1cccc(OC(F)(F)F)c1 (relative stereo),440,87,
O=C(NCc1cc(Cl)cc(Cl)c1)[C@@H]1CCC[C@H]1C(O)CCc1ccccc1 (relative stereo),980,91,
OC(CCc1ccccc1)[C@@H]1CCC[C@H]1COCc1ccc(OC(F)(F)F)cc1 (relative stereo),820,65,
O=C(NCc1ccccc1)[C@@H]1CCC[C@H]1C(O)CCc1ccc(OC(F)(F)F)cc1 (stereo in doubt; 13B),360,60,Stability (Liver microsomes): 49%; F (Rattus norvegicus [12]): 65%; clearance [5]: 9 mL/min/kg; half-life [6]: 1.6 h; Cmax (Rattus norvegicus [16]): 2300 nM; AUC (Rattus norvegicus [15]): 9 µM·h; Efficacy (Rattus norvegicus [9]): 31%
